The test system of series [1] is Wi-38 normal human lung fibroblast cells. The experiment in a line: MTT assay against normal human cell line. The class given is cell-based. Particulars: for IC50: Homo sapiens, WI-38, 72 h, read-out: Wi-38 IC50; for Wi-38 IC100: MTT, 72 h, SI calls it EC100, dose at 100% cell viability, mean ± SEM. Put shortly:
(§1)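 Cytotoxicity by MTT, run side by side on MCF-7 and MDA-MB231 breast cancer cells and Wi-38 normal human fibroblasts, with doxorubicin as reference. IC50 was determined for each line, and IC100 also on Wi-38. Selectivity indices express selectivity toward each breast cancer line over the normal Wi-38 cells.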
Background: Formazan colour is commonly taken as a measure of viable cells.

For the next series, the system named is MCF-7 cells. As to the kind of experiment: MTT assay against human breast cancer cell line MCF-7. The class given is cell-based. Particulars: for IC50: Homo sapiens, MCF7, 72 h, read-out: MCF-7 IC50; for MCF-7 SI (selectivity index): over Wi-38 normal cells; for cytotoxicity compared to doxorubicin: MTT, cell line not given, fits MCF-7 IC50 values; for fold reduction of potency and selectivity relative to 18: MCF-7, bromo replaced by chloro or nitro. In a few lines:
as §1

The test system of a further series is MDA-MB 231 cells. The experiment in a line: MTT assay against human breast cancer cell line MDA-MB 231. It counts as cell-based. Particulars: for IC50: Homo sapiens, MDA-MB-231, 72 h, read-out: MDA-MB 231 IC50; for MDA-MB 231 SI (selectivity index): over Wi-38 normal cells. In a few lines: as §1
In a further series the test system is calf thymus DNA (ctDNA). The experiment in a line: DNA damage by terbium. It counts as biochemical. To be noted: 24 h incubation, Tb fluorescence 545 nm.

SMILES strings stand for the structures.

As for `CC(=O)Nc1c(N)nc(S)[nH]c1=O` [Compound 3, N-(4-amino-2-mercapto-6-oxo-1,6-dihydropyrimidin-5-yl)acetamide], in series [1], the IC50 amounted to 1340 ± 72 nM and the “Wi-38 IC100” value worked out at 0.103 ± 0.045 µM. For the same compound, in the series on MCF-7 cells, the IC50 came to 832 ± 48 nM and the “MCF-7 SI (selectivity index)” value is given as 1.615. Further, in the series with MDA-MB 231 cells, the IC50 was found to be 1440 ± 255 nM and the “MDA-MB 231 SI (selectivity index)” value is listed as 0.930.

For `CCOC(=O)CSc1nc(N)c(NC(C)=O)c(=O)[nH]1` [Compound 4, Ethyl 2-((5-Acetamido-4-amino-6-Oxo-1,6-dihydropyrimidin-2-yl)thio)acetate], in series [1], the IC50 is 852 ± 11 nM and the “Wi-38 IC100” value came out at 0.352 ± 0.012 µM. Moreover, in the series with MCF-7 cells, the IC50 came to 266 ± 15 nM and the “MCF-7 SI (selectivity index)” value is given as 3.203. Further, in the series with MDA-MB 231 cells, the concentration for half-maximal inhibition (IC50) was determined as 840 ± 50 nM and the “MDA-MB 231 SI (selectivity index)” value worked out at 1.014.

On to `CC(=O)Nc1c(N)nc(SCC(=O)N/N=C/c2ccc(Cl)cc2)[nH]c1=O` [Compound 6, (E)-N-(4-amino-2-((2-(2-(4-chlorobenzylidene)hydrazinyl)-2-oxoethyl)thio)-6-oxo-1,6-dihydropyrimidin-5-yl)acetamide], for which, in series [1], the IC50 was 692 ± 64 nM and the “Wi-38 IC100” value was determined as 0.037 ± 0.007 µM. In the series with MCF-7 cells, the IC50 stood at 445 ± 15 nM and the “MCF-7 SI (selectivity index)” value was 1.555. Further, in the series with MDA-MB 231 cells, the IC50 was found to be 681 ± 29 nM and the “MDA-MB 231 SI (selectivity index)” value is 1.016.

For `CC(=O)Nc1c(N)nc(SCC(=O)N/N=C/c2ccc(Br)cc2)[nH]c1=O` [Compound 7, (E)-N-(4-amino-2-((2-(2-(4-bromobenzylidene)hydrazinyl)-2-oxoethyl)thio)-6-oxo-1,6-dihydropyrimidin-5-yl)acetamide], in series [1], the IC50 was 408 ± 81 nM and the “Wi-38 IC100” value is 0.232 ± 0.003 µM. In the series on MCF-7 cells, the IC50 was 167 ± 40 nM and the “cytotoxicity compared to doxorubicin” value is on record as “surpassed doxorubicin”. Further, in the series on MDA-MB 231 cells, the IC50 turned out to be 616 ± 20 nM and the “MDA-MB 231 SI (selectivity index)” value was found to be 0.662.

In the case of `CC(=O)Nc1c(N)nc(SCC(=O)N/N=C/c2ccc([N+](=O)[O-])cc2)[nH]c1=O` [Compound 8, (E)-N-(4-amino-2-((2-(2-(4-nitrobenzylidene)hydrazinyl)-2-oxoethyl)thio)-6-oxo-1,6-dihydropyrimidin-5-yl)acetamide], in the series with calf thymus DNA (ctDNA), the “LOD (minimum concentration inducing detectable DNA damage)” value was 30.03 nM and the LOQ is on record as 100.12 nM. For the same compound, in series [1], the IC50 turned out to be 713 ± 44 nM and the “Wi-38 IC100” value was 0.491 ± 0.084 µM. For the same compound, in the series with MCF-7 cells, the IC50 came out at 146 ± 11 nM, the “cytotoxicity compared to doxorubicin” value was “surpassed doxorubicin” and the “MCF-7 SI (selectivity index)” value stood at 4.883. In the series on MDA-MB 231 cells, the IC50 stood at 583 ± 20 nM and the “MDA-MB 231 SI (selectivity index)” value came out at 1.222.

In the case of `COc1ccc(/C=N/NC(=O)CSc2nc(N)c(NC(C)=O)c(=O)[nH]2)cc1` [Compound 9, (E)-N-(4-amino-2-((2-(2-(4-methoxybenzylidene)hydrazinyl)-2-oxoethyl)thio)-6-oxo-1,6-dihydropyrimidin-5-yl)acetamide], in series [1], the IC50 is 1050 ± 25 nM and the “Wi-38 IC100” value came out at 0.424 ± 0.020 µM. For the same compound, in the series with MCF-7 cells, the half-inhibitory concentration (IC50) is 217 ± 16 nM and the “MCF-7 SI (selectivity index)” value worked out at 4.820. In addition, in the series with MDA-MB 231 cells, the IC50 stood at 683 ± 1 nM and the “MDA-MB 231 SI (selectivity index)” value turned out to be 1.531.

As for `CC(=O)Nc1c(N)nc(SCC(=O)N/N=C/c2ccccc2O)[nH]c1=O` [Compound 10, (E)-N-(4-amino-2-((2-(2-(2-hydroxybenzylidene)hydrazinyl)-2-oxoethyl)thio)-6-oxo-1,6-dihydropyrimidin-5-yl)acetamide], in series [1], the IC50 turned out to be 501 ± 49 nM and the “Wi-38 IC100” value is 0.241 ± 0.037 µM. Moreover, in the series on MCF-7 cells, the IC50 was found to be 102 ± 1 nM, the “cytotoxicity compared to doxorubicin” value is given as “surpassed doxorubicin” and the “MCF-7 SI (selectivity index)” value was found to be 4.911. In the series on MDA-MB 231 cells, the IC50 was 590 ± 49 nM and the “MDA-MB 231 SI (selectivity index)” value was 0.849.

As to `Cc1cc(=O)n2c(C)n[nH]c2n1` [Compound 14, 3,7-Dimethyl-1,2,4-triazolo[4,3-a]pyrimidin-5(1H)-one], in series [1], the IC50 is 1510 ± 41 nM and the “Wi-38 IC100” value was found to be 0.206 ± 0.014 µM. Besides, in the series with MCF-7 cells, the IC50 is 292 ± 10 nM and the “MCF-7 SI (selectivity index)” value is 5.157. Besides, in the series with MDA-MB 231 cells, the IC50 was 1260 ± 52 nM and the “MDA-MB 231 SI (selectivity index)” value is on record as 1.200.

Regarding `COC(=O)Cn1nc(C)n2c(=O)cc(C)nc12` [Compound 15, Methyl 2-(3,7-dimethyl-5-oxo-1,2,4-triazolo[4,3-a]pyrimidin-1(5H)-yl)acetate], in series [1], the IC50 came to 1170 ± 22 nM and the “Wi-38 IC100” value is 0.237 ± 0.017 µM. In the series on MCF-7 cells, the IC50 is 617 ± 29 nM and the “MCF-7 SI (selectivity index)” value is reported as 1.894. In the series with MDA-MB 231 cells, the half-inhibitory concentration (IC50) worked out at 1280 ± 56 nM and the “MDA-MB 231 SI (selectivity index)” value amounted to 0.912.

Take `Cc1cc(=O)n2c(C)nn(CC(=O)NN)c2n1` [Compound 16, 2-(3,7-Dimethyl-5-oxo-1,2,4-triazolo[4,3-a]pyrimidin-1(5H)-yl)acetohydrazide]: in series [1], the IC50 stood at 978 ± 13 nM and the “Wi-38 IC100” value was 0.115 ± 0.033 µM. Besides, in the series on MCF-7 cells, the IC50 worked out at 544 ± 8 nM and the “MCF-7 SI (selectivity index)” value came to 1.797. Besides, in the series with MDA-MB 231 cells, the half-maximal inhibitory concentration (IC50) was found to be 1128 ± 2 nM and the “MDA-MB 231 SI (selectivity index)” value is 0.867.

Regarding `Cc1cc(=O)n2c(C)nn(CC(=O)N/N=C/c3ccc(Cl)cc3)c2n1` [Compound 17, (E)-N′-(4-chlorobenzylidene)-2-(3,7-dimethyl-5-oxo-1,2,4-triazolo[4,3-a]pyrimidin-1(5H)-yl)acetohydrazide], in series [1], the IC50 was 593 ± 24 nM and the “Wi-38 IC100” value stood at 0.124 ± 0.034 µM. Also, in the series with MCF-7 cells, the IC50 turned out to be 403 ± 62 nM; the “fold reduction of potency and selectivity relative to 18” value came to 5 fold; the “MCF-7 SI (selectivity index)” value is reported as 1.471. In addition, in the series on MDA-MB 231 cells, the IC50 worked out at 632 ± 29 nM and the “MDA-MB 231 SI (selectivity index)” value was found to be 0.938.

On to `Cc1cc(=O)n2c(C)nn(CC(=O)N/N=C/c3ccc(Br)cc3)c2n1` [Compound 18, (E)-N′-(4-bromobenzylidene)-2-(3,7-dimethyl-5-oxo-1,2,4-triazolo[4,3-a]pyrimidin-1(5H)-yl)acetohydrazide], for which, in series [1], the IC50 amounted to 593 ± 5 nM and the “Wi-38 IC100” value is 0.111 ± 0.005 µM. Also, in the series on MCF-7 cells, the half-inhibitory concentration (IC50) amounted to 42 ± 9 nM, the “cytotoxicity compared to doxorubicin” value is recorded as “surpassed doxorubicin” and the “MCF-7 SI (selectivity index)” value turned out to be 14.119. Besides, in the series with MDA-MB 231 cells, the IC50 is 559 ± 29 nM and the “MDA-MB 231 SI (selectivity index)” value is 1.060.

Turning to `Cc1cc(=O)n2c(C)nn(CC(=O)N/N=C/c3ccc([N+](=O)[O-])cc3)c2n1` [Compound 19, (E)-N′-(4-nitrobenzylidene)-2-(3,7-dimethyl-5-oxo-1,2,4-triazolo[4,3-a]pyrimidin-1(5H)-yl)acetohydrazide], in series [1], the IC50 was 612 ± 34 nM and the “Wi-38 IC100” value stood at 0.329 ± 0.031 µM. In the series on MCF-7 cells, the IC50 amounted to 201 ± 39 nM; the “fold reduction of potency and selectivity relative to 18” value turned out to be 10 fold; the “MCF-7 SI (selectivity index)” value turned out to be 3.044. For the same compound, in the series with MDA-MB 231 cells, the 50% inhibitory concentration (IC50) was determined as 820 ± 90 nM and the “MDA-MB 231 SI (selectivity index)” value came to 0.746.

Take `COc1ccc(/C=N/NC(=O)Cn2nc(C)n3c(=O)cc(C)nc23)cc1` [Compound 20, (E)-N′-(4-methoxybenzylidene)-2-(3,7-dimethyl-5-oxo-1,2,4-triazolo[4,3-a]pyrimidin-1(5H)-yl)acetohydrazide]: in series [1], the IC50 was determined as 723 ± 20 nM and the “Wi-38 IC100” value came out at 0.280 ± 0.037 µM. Besides, in the series on MCF-7 cells, the IC50 is 334 ± 20 nM. Moreover, in the series on MDA-MB 231 cells, the IC50 amounted to 856 ± 19 nM and the “MDA-MB 231 SI (selectivity index)” value was 0.844.

On to `Cc1cc(=O)n2c(C)nn(CC(=O)N/N=C/c3ccccc3O)c2n1` [Compound 21, (E)-N′-(2-hydroxybenzylidene)-2-(3,7-dimethyl-5-oxo-1,2,4-triazolo[4,3-a]pyrimidin-1(5H)-yl)acetohydrazide], for which, in series [1], the IC50 came out at 518 ± 8 nM and the “Wi-38 IC100” value amounted to 0.269 ± 0.026 µM. Besides, in the series with MCF-7 cells, the IC50 came to 52 ± 10 nM, the “cytotoxicity compared to doxorubicin” value is listed as “surpassed doxorubicin” and the “MCF-7 SI (selectivity index)” value worked out at 9.961. Further, in the series with MDA-MB 231 cells, the IC50 is 697 ± 24 nM and the “MDA-MB 231 SI (selectivity index)” value turned out to be 0.743.

Take `COc1cccc2c1C(=O)c1c(O)c3c(c(O)c1C2=O)C[C@@](O)(C(=O)CO)C[C@@H]3O[C@H]1C[C@H](N)[C@H](O)[C@H](C)O1` [DOX., doxorubicin, reference compound]: in the series with calf thymus DNA (ctDNA), the “LOD (minimum concentration inducing detectable DNA damage)” value is reported as 0.76 nM and the LOQ was determined as 2.56 nM. For the same compound, in series [1], the concentration for half-maximal inhibition (IC50) was 322 ± 25 nM and the “Wi-38 IC100” value amounted to 0.119 ± 0.005 µM. Also, in the series with MCF-7 cells, the half-inhibitory concentration (IC50) turned out to be 198 ± 11 nM and the “MCF-7 SI (selectivity index)” value was 1.626. In the series on MDA-MB 231 cells, the IC50 was 487 ± 18 nM and the “MDA-MB 231 SI (selectivity index)” value stood at 0.661.

Usually IC50 stands for the midpoint of a concentration-inhibition curve.

Source of the values: publication PMC11097374 (ACS Omega, 2024).
